Most compounds without a hit are left out; they make up all but 1.8% or so of the library.
NPY-Y2 PAM-ag – NPY-Y2 potentiators or agonists, primary screen, cell-based | cells expressing NPY-Y2, potentiator/agonist read-out | 220,000 compounds, 0.45% hits | activation, % at 3.6 µM; in the data active = activation above about 27%;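 note: cells stimulated with NPY near EC25 plus isoproterenol at EC100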
NPY-Y1 antag – NPY-Y1 receptor antagonists, primary screen, cell-based; HEK293-CNG Y1 cells, membrane potential fluorescence; NPY at EC95, then isoproterenol; Neuropeptide Y receptor type 1 (Homo sapiens), P25929; 200,000 compounds, 1% hits; AID 1040, 2008; inhibition, % at 3.6 µM;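 active = inhibition above the campaign mean inhibition of all tested compounds plus 3 SD, cut at about 20% in these data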
Target sequence (P25929 whole entry, looked up): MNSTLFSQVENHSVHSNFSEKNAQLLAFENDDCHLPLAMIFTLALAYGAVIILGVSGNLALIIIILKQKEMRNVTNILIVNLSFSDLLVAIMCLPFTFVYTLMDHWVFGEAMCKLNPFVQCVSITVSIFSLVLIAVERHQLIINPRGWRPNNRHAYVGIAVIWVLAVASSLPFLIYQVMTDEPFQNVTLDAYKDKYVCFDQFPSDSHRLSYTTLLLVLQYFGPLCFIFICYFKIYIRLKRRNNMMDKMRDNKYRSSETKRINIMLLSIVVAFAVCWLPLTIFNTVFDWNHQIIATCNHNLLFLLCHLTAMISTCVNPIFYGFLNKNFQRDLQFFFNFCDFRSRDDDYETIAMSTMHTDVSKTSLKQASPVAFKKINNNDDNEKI
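Material: HEK293 cells co-expressing NPY Y1 receptor and cyclic-nucleotide gated channel. Timing: compound incubation 1 h at room temperature, readout 45 min post-stimulation. Signal: fluorescence, membrane potential probe.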
NPY-Y1 PAM-ag – NPY-Y1 receptor potentiators or agonists, primary screen, cell-based | NPY-Y1 expressing cells, potentiator/agonist activation | activation, % at 3.6 µM | 220,000 compounds, 0.37% hits; in the data active = activation above about 33%, passing the limit was not always enough;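 note: cells stimulated with NPY at EC10 then isoproterenol at EC100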
NPY Y2 blocker – NPY-Y2 receptor antagonists, primary screen, cell-based. NPY-Y2 expressing cells, antagonist mode. 140,000 compounds, 0.99% hits. Neuropeptide Y receptor type 2 (Homo sapiens), P49146. AID 793, 2007. inhibition, % at 2.7 µM
NPY-Y1 ant conf – NPY-Y1 receptor antagonists, retest of hits, confirmation, HEK293-CNG cells, membrane potential fluorescence, triplicate. shares compounds with NPY-Y1 antag. AID 1254, 2008. cAMP; NPY challenge against isoproterenol-raised cAMP. inhibition, % at 3.6 µM. 1,200 compounds, 21% hits; in the data active = inhibition above about 20%
NPY2 antag ctr – NPY-Y2 receptor antagonists, selectivity check, confirmation, counter-screen for NPY-Y1 antagonist project, HEK293-CNG cells, membrane potential fluorescence, triplicate | shares compounds with NPY-Y1 antag | antagonism; cells given NPY, then isoproterenol | inhibition, % at 3.6 µM | 1,200 compounds, 28% hits
Hits are given with their value; - = inactive; . = no result shown. Cut-off read from the data, not from the text of the source, unless noted: active = inhibition above about 17%; inactive = the rest.

SMILES	NPY-Y2 PAM-ag	NPY-Y1 antag	NPY-Y1 PAM-ag	NPY Y2 blocker	NPY-Y1 ant conf	NPY2 antag ctr
COc1ccc(OCC(O)CNC(=O)Nc2ccc(F)cc2)cc1 (stereo not given)	-	.	-	.	.	.
CC(C)CCNC(=O)CCn1c(=S)oc2ccccc21	-	-	-	.	.	.
O=[N+]([O-])c1cc2c(c(CSc3ncccn3)c1)OCOC2	-	24	-	.	-	-
CC(C)C(NC(=O)OCc1ccccc1)C(=O)NC1CCCCC1 (stereo not given)	-	-	-	-	.	.
CCC(C)(C(=O)NC1CCCC1)N(Cc1ccco1)C(=O)Cc1cccs1 (stereo not given)	-	49	-	-	22	-
Cc1[nH]c(=O)c(C#N)cc1-c1ccccc1	-	26	-	-	20	38
CCCCNC(=O)c1onc(CSc2ccc(Cl)cc2)c1C(=O)O	-	21.1	-	-	22.7	-
COc1ccc2nc(/C=N/NC(=O)[C@H](C)NC(=O)OC(C)(C)C)ccc2c1	-	-	-	-	.	.
COC(=O)C1=C(Nc2ccc(C)cc2)C=C(C)C(C(=O)OC)C1c1cccc(OC)c1 (stereo not given)	-	24	-	-	-	-
CCOC(=O)C1(CC2CCCCO2)CCN(C2CCSCC2)CC1 (stereo not given)	-	34	-	.	-	-
OCC1(CCCc2ccccc2)CCN(C2CCSCC2)CC1	-	25.0	-	.	-	-
CCOC(=O)c1c(C)n(-c2ccc(C)cc2)c2ccc(OCC(O)CN3CCN(C)CC3)cc12 (stereo not given)	-	47	-	.	25	47
CCOC(=O)CNC(=O)CSc1nnc(NC(=O)c2ccccc2Cl)s1	-	-	-	.	.	.
O=C(CN1CCN(c2ncc(C(F)(F)F)cc2Cl)CC1)N1CCN(c2ncc(C(F)(F)F)cc2Cl)CC1	-	-	-	-	.	.
COc1ccc(Oc2c(-c3ccc(O)cc3O)n[nH]c2C)cc1	-	83	-	-	35	-
Cc1cccc(C)c1NC(=O)CN(C)C(C)C(=O)Nc1ccccc1-c1ccccc1 (stereo not given)	-	-	-	.	.	.
COc1ccc2c(c1)C(C)=CC(C)(C)N2S(=O)(=O)c1ccc(Br)cc1	-	55	-	.	27	22
CCOc1cc(CNCCCN2CCOCC2)cc(Br)c1OCC(=O)Nc1cccc(C(F)(F)F)c1	-	27	-	-	-	24
COc1ccc(C(=O)C2CCCN(Cc3cnc(N4CCOCC4)s3)C2)c(OC)c1 (stereo not given)	-	-	-	.	.	.
CNCCCOc1cccc(Oc2ccccc2)c1	-	23	-	.	-	-
COC(=O)[C@@]1(Cc2ccc(F)cc2)[C@H]2c3cc(C(=O)N(C)C)n(Cc4ccc(OC(F)(F)F)cc4)c3C[C@H]2CN1C(=O)c1ccccc1	-	35	-	-	-	-
CCOC(=O)c1cnc2c(-c3ccccc3OC)c(C)nn2c1C	-	-	-	.	.	.
c1csc(-c2nn3c(C4COc5ccccc5O4)nnc3s2)c1 (stereo not given)	-	24.3	-	-	-	-
CCOC(=O)c1cnc2ccc(C(=O)OC)cc2c1Nc1ccc2c(c1)OCCO2	-	-	-	-	.	.
O/N=C/c1ccnc(SCc2ccc(Cl)cc2)n1	-	.	-	.	.	.
SMILES	NPY-Y2 PAM-ag	NPY-Y1 antag	NPY-Y1 PAM-ag	NPY Y2 blocker	NPY-Y1 ant conf	NPY2 antag ctr
CC(C)(C)NCC(=O)N/N=C/c1ccc(OCc2ccccc2)cc1	-	25.1	-	.	20.8	30.9
COc1ccc(COc2cc(-c3cccc(OC)c3)nc3ccc(NC(=O)c4ccc(N(C)C)cc4)cc23)cc1	-	43	-	-	-	-
COC(=O)C1C(=O)C2=C(CC1C)Nc1ccccc1NC2c1ccc(C)s1 (stereo not given)	-	-	-	.	.	.
COc1cccc(NC(=O)C(c2ccccc2)N2CCCC2)c1 (stereo not given)	-	-	-	.	.	.
Cc1cccn2c(CN[C@@H]3CCCC[C@H]3c3ccccc3)c(C(=O)N3CCOCC3)nc12	-	26	-	.	-	-
Cc1ccc(C)c(N2CCN(CCCNC(=O)Cn3cccc3C(=O)c3ccccc3C)CC2)c1	-	-	-	.	.	.
CCN(CC)CCCN(C(=O)Cn1nnc(-c2ccc(OC)c(OC)c2)n1)C(C(=O)NC(C)(C)C)c1ccc(F)cc1 (stereo not given)	-	32	-	.	21	39
N#Cc1c(-c2ccccc2)[nH]c(=O)[nH]c1=O	-	-	-	.	.	.
CC(C)(C)SCCNC(=O)CN(c1ccc(F)cc1)S(=O)(=O)c1ccccc1	-	-	-	.	.	.
CC(=O)Nc1ccc(NC(=O)COC(=O)C2(c3ccc(Cl)cc3)CCCC2)cc1	-	-	-	-	.	.

Compound activity as filed in PubChem BioAssay.
